Columns and labels:
Histamine H2 receptor [1] = target: T1, Histamine H2 receptor (Cavia porcellus, UniProt P47747); assay: Inhibition of [125I]APT binding to histamine H2 receptor in guinea pig cerebral membranes.; format: cell membranes
Method in brief: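 Striatal membranes from male Hartley guinea pigs (200-300 g) in 50 mM sodium/potassium phosphate, pH 7.5, with 0.1% gelatin. Membranes incubated with 125I-APT 120 min at 25 °C, in triplicate. Stopped with cold buffer containing 0.1% BSA, then filtered on polyethylenimine-treated glass-fiber filters and γ-counted. […] Azido compounds handled under dim light.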

[2] = target: Histamine H2 receptor (Cavia porcellus) (UniProt P47747); assay: Histamine H2 receptor antagonism at a concentration of 1 umolar on the isolated guinea pig right atrium.; format: functional, tissue-based; details: Cardiac atrium
[3] = target: Histamine H2 receptor (Cavia porcellus) (UniProt P47747); assay: Inhibition of the positive chronotropic response (histamine H2 receptor antagonism) of guinea pig right atrium relative to cimetidine.; format: functional, tissue-based; details: Cardiac atrium
[4] = target: Histamine H2 receptor (Cavia porcellus) (UniProt P47747); assay: Histamine H2 receptor antagonistic activity at a concentration of 0.3 uM on the isolated guinea pig right atrium; format: functional, tissue-based; details: Cardiac atrium
[5] = Inhibition of the positive chronotropic response (H2-antagonism) of guinea pig right atrium relative to cimetidine.; format: functional, Cavia porcellus, Cardiac atrium
[6] = target: Histamine H2 receptor (Cavia porcellus) (UniProt P47747); assay: Histamine H2 receptor antagonistic activity at a concentration of 0.3 and 1 uM on the isolated guinea pig right atrium.; format: functional, tissue-based; details: Cardiac atrium
[7] = target: Histamine H2 receptor (Cavia porcellus) (UniProt P47747); assay: Histamine H2 receptor antagonistic activity at a concentration of 0.3 and 0.1 uM on the isolated guinea pig right atrium.; format: functional, tissue-based; details: Cardiac atrium
Histamine H2 receptor [8] = target: T1, Histamine H2 receptor; assay: Histamine H2 receptor antagonistic activity on the isolated guinea pig right atrium.; details: read-out: pA2 (converted)
Histamine H1 receptor = Histamine H1 receptor (Cavia porcellus, UniProt P31389); assay: Histamine H1 receptor antagonistic activity on the isolated guinea pig ileum determined by Schild plot.; format: functional, tissue-based; details: read-out: pA2 (converted)
Method in brief: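 Whole proximal guinea pig ileum segments in Tyrode's solution gassed with 95% O2/5% CO2, isotonic recording at 10 mN load. Cumulative histamine (0.01-3 μM) curves. Antagonist applied 10 min before the curve. pK_B from concentration ratio, or pA2 by Schild plot.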

Histamine H2 receptor [9] = target: T1, Histamine H2 receptor; assay: Inhibition of [125I]APT binding to H2 receptors in guinea pig cerebral membranes.; format: cell membranes
Method in brief: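 Striatal membranes from male Hartley guinea pigs (200-300 g) in 50 mM sodium/potassium phosphate, pH 7.5, with 0.1% gelatin. Stopped with cold buffer containing 0.1% BSA, then filtered on polyethylenimine-treated glass-fiber filters and γ-counted. Azido compounds handled under dim light.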

[10] = target: Histamine H2 receptor (Cavia porcellus) (UniProt P47747); assay: Potency to inhibit the positive chronotropic response (H2-antagonism) of guinea pig right atrium relative to cimetidine.; format: functional, tissue-based; details: Cardiac atrium
[11] = target: Muscarinic acetylcholine receptor M3 (Cavia porcellus) (UniProt Q8VH26)
[12] = target: Histamine H1 receptor (Cavia porcellus) (UniProt P31389)
Histamine H1 receptor (Cavia porcellus), sequence (P31389 whole entry): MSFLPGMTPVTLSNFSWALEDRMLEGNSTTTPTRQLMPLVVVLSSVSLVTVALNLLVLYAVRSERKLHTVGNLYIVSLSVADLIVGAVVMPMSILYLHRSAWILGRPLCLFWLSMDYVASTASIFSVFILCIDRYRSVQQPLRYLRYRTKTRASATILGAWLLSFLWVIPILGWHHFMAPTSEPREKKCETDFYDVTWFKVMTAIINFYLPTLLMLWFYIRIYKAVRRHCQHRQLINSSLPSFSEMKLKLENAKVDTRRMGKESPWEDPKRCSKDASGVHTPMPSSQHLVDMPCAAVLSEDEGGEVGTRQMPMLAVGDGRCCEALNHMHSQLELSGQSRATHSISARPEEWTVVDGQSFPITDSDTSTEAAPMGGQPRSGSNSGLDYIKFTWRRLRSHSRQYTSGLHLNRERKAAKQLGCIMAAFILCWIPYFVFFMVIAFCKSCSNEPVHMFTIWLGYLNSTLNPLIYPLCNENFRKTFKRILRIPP

T1 sequence (P47747 whole entry): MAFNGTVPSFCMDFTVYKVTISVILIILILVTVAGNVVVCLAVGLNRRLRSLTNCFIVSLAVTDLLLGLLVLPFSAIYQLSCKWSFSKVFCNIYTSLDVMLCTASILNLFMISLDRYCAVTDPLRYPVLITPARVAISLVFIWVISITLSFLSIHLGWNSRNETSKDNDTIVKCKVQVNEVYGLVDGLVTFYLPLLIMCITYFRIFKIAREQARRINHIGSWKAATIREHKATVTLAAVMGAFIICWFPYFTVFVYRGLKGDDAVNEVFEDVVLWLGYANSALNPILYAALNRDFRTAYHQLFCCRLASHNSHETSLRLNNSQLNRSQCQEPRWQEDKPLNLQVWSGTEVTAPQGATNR
Histamine H2 receptor (Cavia porcellus), sequence (P47747 whole entry): as above
Muscarinic acetylcholine receptor M3 (Cavia porcellus), sequence (Q8VH26 1-587): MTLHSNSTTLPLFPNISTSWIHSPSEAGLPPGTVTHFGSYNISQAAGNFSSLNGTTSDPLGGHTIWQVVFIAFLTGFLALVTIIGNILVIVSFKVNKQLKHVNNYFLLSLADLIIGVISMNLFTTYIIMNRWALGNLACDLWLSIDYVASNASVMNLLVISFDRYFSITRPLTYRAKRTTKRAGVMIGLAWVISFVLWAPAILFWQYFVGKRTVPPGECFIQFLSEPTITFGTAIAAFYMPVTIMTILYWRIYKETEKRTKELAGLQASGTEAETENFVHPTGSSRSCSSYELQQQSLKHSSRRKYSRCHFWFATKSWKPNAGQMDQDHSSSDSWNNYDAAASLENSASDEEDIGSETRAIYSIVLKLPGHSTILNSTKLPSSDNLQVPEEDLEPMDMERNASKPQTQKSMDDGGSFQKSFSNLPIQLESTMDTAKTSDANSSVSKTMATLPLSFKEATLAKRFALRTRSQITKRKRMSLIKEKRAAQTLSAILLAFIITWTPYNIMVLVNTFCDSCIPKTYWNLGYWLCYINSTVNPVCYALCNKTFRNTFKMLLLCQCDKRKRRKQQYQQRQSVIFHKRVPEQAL
Histamine H1 receptor, sequence (P31389 whole entry): as the sequence (P31389 whole entry) above

CNC(=C[N+](=O)[O-])NCCSCc1ccc(CN(C)C)o1 [RANITIDINE]
Ki (Histamine H2 receptor [1]): 53.7 nM | pKB [2]: 7.2 | Relative potency [3]: 631%

N#CN/C(=N\CCNc1ccc(N=[N+]=[N-])cc1[N+](=O)[O-])NCCCCOc1cccc(CN2CCCCC2)c1
pKB [4]: 7.47 | Relative potency [3]: 1180%

CC(C)(C)OC(=O)Nc1ccc(CC(=O)NCC/N=C(\NC#N)NCCCCOc2cccc(CN3CCCCC3)c2)cc1
Relative potency [5]: 44% | pKB [2]: 6.04

N#CN/C(=N\CCCOc1cccc(CN2CCCCC2)c1)NCC(O)CNC(=O)c1ccccc1 (stereo not given)
Relative potency [5]: 813% | pKB [6]: 7.31

N#CN/C(=N\CCNS(=O)(=O)c1ccccc1)NCCCOc1cccc(CN2CCCCC2)c1
Relative potency [5]: 186% | pKB [6]: 6.67

N#CN/C(=N\CCCNc1ccccc1[N+](=O)[O-])NCCCOc1cccc(CN2CCCCC2)c1
pKB [7]: 7.52 | Relative potency [3]: 1320%

N#CN/C(=N\CCNC(=O)c1ccccc1)NCCCOc1cccc(CN2CCCCC2)c1
Relative potency [5]: 2630% | pKB [4]: 7.82

N#CN/C(=N\CCNC(=O)c1ccccc1)NCCCCOc1cccc(CN2CCCCC2)c1
Relative potency [5]: 1862% | pKB [2]: 7.67

N#CN/C(=N\CCCNC(=O)c1ccc(N=[N+]=[N-])cc1)NCCCCOc1cccc(CN2CCCCC2)c1
pKB [4]: 6.63 | Relative potency [3]: 170%

CN/C(=N\CCSCc1nc[nH]c1C)NC#N
pKB [2]: 6.4

N#CN/C(=N\CCNC(=O)c1cc(I)c(N)c(I)c1)NCCCCOc1cccc(CN2CCCCC2)c1
pKB [6]: 7.86 | Relative potency [3]: 2880%

N#CN/C(=N\CCNS(=O)(=O)c1ccccc1)NCCCCOc1cccc(CN2CCCCC2)c1
Relative potency [5]: 759% | pKB [2]: 7.28

N#CN/C(=N\CCCOc1cccc(CN2CCCCC2)c1)NCC(O)CNc1ccccc1[N+](=O)[O-] (stereo not given)
pKB [7]: 7.34 | Relative potency [3]: 871%

N#CN/C(=N\CCCCCNC(=O)c1ccccc1)NCCCOc1cccc(CN2CCCCC2)c1
Relative potency [5]: 151% | pKB [2]: 6.58

N#CN/C(=N\CCNC(=O)c1ccc(N=[N+]=[N-])cc1)NCCCOc1cccc(CN2CCCCC2)c1
pKB [2]: 7.9 | Relative potency [3]: 3160%

N#CN/C(=N\CCCNc1ccccc1[N+](=O)[O-])NCCCCOc1cccc(CN2CCCCC2)c1
pKB [2]: 7.85 | Relative potency [3]: 2820%

N#CN/C(=N\CCCCCCNC(=O)c1ccccc1)NCCCOc1cccc(CN2CCCCC2)c1
Relative potency [5]: 158% | pKB [2]: 6.6

N#CN/C(=N\CCNC(=O)CCCc1ccccc1)NCCCOc1cccc(CN2CCCCC2)c1
Relative potency [5]: 112% | pKB [2]: 6.45

N#CN=C(NCCCOc1cccc(CN2CCCCC2)c1)NCCNC(=O)c1ccc(N=[N+]=[N-])c(I)c1
Kb (Histamine H2 receptor [8]): 155 nM

N#CN/C(=N\CCCNc1ccc(N=[N+]=[N-])cc1[N+](=O)[O-])NCCCCOc1cccc(CN2CCCCC2)c1
pKB [2]: 6.56 | Relative potency [3]: 145%

N#CN/C(=N\CCNC(=O)c1cccc(N)c1)NCCCOc1cccc(CN2CCCCC2)c1
Relative potency [5]: 776% | pKB [6]: 7.29

N#CN/C(=N\CCNC(=O)c1ccc(N)cc1)NCCCCOc1cccc(CN2CCCCC2)c1
Relative potency [5]: 589% | pKB [4]: 7.17

N#CN/C(=N\CCCNC(=O)c1ccc(N=[N+]=[N-])cc1)NCCCOc1cccc(CN2CCCCC2)c1
pKB [2]: 6.36 | Relative potency [3]: 91%

N#CN/C(=N\CCCNC(=O)c1ccccc1)NCCCOc1cccc(CN2CCCCC2)c1
Relative potency [5]: 550% | pKB [4]: 7.14

N#CN/C(=N\CCNC(=O)Cc1ccccc1)NCCCOc1cccc(CN2CCCCC2)c1
Relative potency [5]: 339% | pKB [2]: 6.93

Cc1ccc(S(=O)(=O)NCC/N=C(\NC#N)NCCCCOc2cccc(CN3CCCCC3)c2)cc1
Relative potency [5]: 776% | pKB [2]: 7.29

C/N=C(/NC#N)NCCSCc1csc(NC(=N)N)n1
pKB [2]: 7.8

N#CN/C(=N\CCNc1ccc(N=[N+]=[N-])cc1[N+](=O)[O-])NCCCOc1cccc(CN2CCCCC2)c1
pKB [2]: 7.39 | Relative potency [3]: 977%

N#CN/C(=N\CCCNC(=O)CCc1ccccc1)NCCCOc1cccc(CN2CCCCC2)c1
Relative potency [5]: 47% | pKB [2]: 6.07

O=C(NCCCOc1cccc(CN2CCCCC2)c1)NCCNC(=O)c1ccccc1
Relative potency [5]: 50% | pKB [2]: 6.1

N#CN/C(=N\CCOC(=O)c1ccccc1)NCCCOc1cccc(CN2CCCCC2)c1
Relative potency [5]: 1738% | pKB [2]: 7.64

N#CN=C(NCCCOc1cccc(CN2CCCCC2)c1)NCCNC(=O)c1cccc(I)c1
Kb (Histamine H1 receptor): 2240 nM | Ki (Histamine H2 receptor [9]): 2.63 nM

N#CN/C(=N\CCCNC(=O)c1ccccc1)NCCCCOc1cccc(CN2CCCCC2)c1
Relative potency [5]: 158% | pKB [2]: 6.6

CC(C)(C)OC(=O)Nc1ccc(C(=O)NCC/N=C(\NC#N)NCCCOc2cccc(CN3CCCCC3)c2)cc1
Relative potency [5]: 295% | pKB [6]: 6.87

Nc1ccc(C(=O)NCCNC(=O)NCCCOc2cccc(CN3CCCCC3)c2)cc1
Relative potency [5]: 676% | pKB [2]: 7.23

N#CN/C(=N\CCNC(=O)c1ccc(N=[N+]=[N-])cc1)NCCCCOc1cccc(CN2CCCCC2)c1
pKB [4]: 7.54 | Relative potency [3]: 1380%

Nc1ccc(C(=O)NCCCOc2cccc(CN3CCCCC3)c2)cc1
Relative potency [5]: 263% | pKB [2]: 6.82

N#CN/C(=N\CCNC(=O)c1ccc(N)c(I)c1)NCCCCOc1cccc(CN2CCCCC2)c1
pKB [4]: 7.35 | Relative potency [3]: 891%

N#CN/C(=N\CCNC(=O)c1ccncc1)NCCCOc1cccc(CN2CCCCC2)c1
Relative potency [5]: 309% | pKB [2]: 6.89

Cc1ccc(S(=O)(=O)NCC/N=C(\NC#N)NCCCOc2cccc(CN3CCCCC3)c2)cc1
Relative potency [5]: 54% | pKB [2]: 6.13

N#CN/C(=N\CCCCNC(=O)c1ccccc1)NCCCOc1cccc(CN2CCCCC2)c1
Relative potency [5]: 257% | pKB [2]: 6.81

N#CN/C(=N\CCCNc1ccc(N=[N+]=[N-])cc1[N+](=O)[O-])NCCCOc1cccc(CN2CCCCC2)c1
pKB [4]: 6.79 | Relative potency [3]: 245%

N#CN/C(=N\CCNC(=O)c1ccccc1[N+](=O)[O-])NCCCCOc1cccc(CN2CCCCC2)c1
Relative potency [5]: 1318% | pKB [2]: 7.52

N#CN/C(=N\CCNC(=O)CCc1ccccc1)NCCCOc1cccc(CN2CCCCC2)c1
Relative potency [5]: 74% | pKB [2]: 6.27

N#CN=C(NCCCOc1cccc(CN2CCCCC2)c1)NCCNC(=O)c1ccc(N)c(I)c1
Ki (Histamine H2 receptor [1]): 0.708 nM | Kb (Histamine H2 receptor [8]): 27.5 nM

N#CN/C(=N\CCCCNC(=O)c1ccc(N)cc1)NCCCOc1cccc(CN2CCCCC2)c1
Relative potency [5]: 81% | pKB [2]: 6.31

N#CN/C(=N\CCNC(=O)c1cccc(I)c1)NCCCCOc1cccc(CN2CCCCC2)c1
Ki (Histamine H2 receptor [9]): 5.25 nM | pKB [2]: 6.56 | Relative potency [10]: 145% | pKB [11]: 5.59 | pKB [12]: 6.15
